The subject of series [1] is MDA-MB-468. Put plainly: Antiproliferation activity against human MDA-MB-468 cells assessed as reduction in cell viability incubated for 72 hr by MTT assay. To be noted: MDA-MB-468, 72 h. The class given is functional, cell-based. Put shortly: (§1)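 MTT assay. Cells were plated overnight and exposed to a range of concentrations for 72 h. MTT was then added for 4 h and absorbance read at 570 nm. Inhibition% = [(control − compound)/(control − blank)] × 100. IC50 was fitted from the curves. Mean ± S.D. of 3–5 separate experiments. RPMI 1640 + 10% FBS; MCF10A in DMEM/F12 with 5% horse serum, EGF, hydrocortisone, insulin and cholera toxin.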
Background: Formazan colour is commonly taken as a measure of viable cells.

Series [2] has as its target T1, Protein smoothened (Homo sapiens, UniProt Q99835). The experiment in a line: Binding affinity to recombinant human Smo receptor assessed as association constant at equilibrium by SPR analysis.
Series [3] has as its target T1, Protein smoothened. The experiment in a line: Binding affinity to recombinant human Smo receptor assessed as dissociation rate constant by SPR analysis. An outline of the steps: (§2)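 Surface plasmon resonance with recombinant Smo protein, run in PBS at a flow rate of 2 μL/s and 4 °C. Analytes were injected at 2.5, 5 and 10 μM. The chip was regenerated with 0.5% SDS:glycine-HCl pH 2.0 (1:1). ka, kd, Rmax, KA and KD came from a global fit of the sensorgrams.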
Background: Surface plasmon resonance follows binding to a sensor surface in real time, without labels.

In series [4] the target is T1, Protein smoothened. The experiment in a line: Binding affinity to recombinant human Smo receptor assessed as dissociation constant at equilibrium by SPR analysis.
Another series concerns MCF7. The experiment in a line: Antiproliferation activity against human MCF7 cells assessed as reduction in cell viability incubated for 72 hrs by MTT assay. It is filed as functional, cell-based. As to conditions: MCF7, 72 h. Put shortly:
as §1

Series [5] deals with T1, Protein smoothened. Put plainly: Binding affinity to recombinant human Smo receptor assessed as association rate constant by SPR analysis. An outline of the steps:
as §2

The next series relates to T47D. The experiment in a line: Antiproliferation activity against human T47D cells assessed as reduction in cell viability incubated for 72 hr by MTT assay. The class given is functional, cell-based. An outline of the steps:
as §1

The target in series [6] is T1, Protein smoothened. The experiment in a line: Binding affinity to recombinant human Smo receptor assessed as maximum response at equilibrium by SPR analysis. Put shortly: as §2
A further series concerns HeLa. Put plainly: Antiproliferation activity against human HeLa cells assessed as reduction in cell viability incubated for 72 hrs by MTT assay. The class given is functional, cell-based. Put shortly:
as §1

The test system of another series is U-251. Put plainly: Antiproliferation activity against human U251 cells assessed as reduction in cell viability incubated for 72 hrs by MTT assay. The class given is functional, cell-based. To be noted: U-251, 72 h. An outline of the steps:
as §1

Series [7] can be described thus: Inhibition of hedgehog pathway in mouse NIH/3T3 cells harboring GRE-Luc assessed as inhibition of SAG-induced Hh signaling pathway by dual luciferase reporter gene assay. The class given is cell-based. As to conditions: NIH3T3. Put shortly: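 NIH3T3 cells co-transfected with 8×3' Gli-BS-delta51-Luc II firefly reporter and pRL-TK Renilla plasmid; after 24 h treated with compounds plus SAG (pathway activator). Gli luciferase normalized to Renilla (dual-luciferase read-out); IC50 = concentration halving normalized signal; mean ± S.D. of 3–5 separate experiments.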
(In general: Reporter assays use an easily measured gene product as a stand-in for the process of interest.)

The next series deals with MDA-MB-231. The experiment in a line: Antiproliferation activity against human MDA-MB-231 cells assessed as reduction in cell viability incubated for 72 hrs measured after 4 hrs by MTT assay. The class given is functional, cell-based. An outline of the steps:
as §1

A further series has as its system AN3-CA. Put plainly: Antiproliferation activity against human AN3CA cells assessed as reduction in cell viability incubated for 72 hr by MTT assay. The class given is functional, cell-based. An outline of the steps: as §1
A further series deals with A549. Put plainly: Antiproliferation activity against human A549 cells assessed as reduction in cell viability incubated for 72 hrs by MTT assay. To be noted: A549, 72 h. The class given is functional, cell-based. An outline of the steps: as §1
A short description of series [8]: Acute toxicity in Kunming mouse assessed as mortality at 1778 mg/kg, ig observed for 14 days relative to control. It is filed as organism-based. As to conditions: in vivo, po, read-out: Activity. An outline of the steps:
(§3)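 Kunming mice, groups of 5 female and 5 male per dose, dosed once by gavage at graded doses; mortality recorded over 14 days as dead/treated and percent. LD50 derived by improved Karber's method: LD50 = lg^-1[xm − i(ΣP − 0.5)], xm log of maximal dose, i log ratio of neighbouring doses; 95% confidence intervals given.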

The nature of series [9]: Acute toxicity in Kunming mouse assessed as mortality at 1111 mg/kg, ig observed for 14 days relative to control. To be noted: in vivo, po, read-out: Activity. The class given is organism-based. Put shortly: as §3
Series [10] can be described thus: Toxicity in BALB/c mouse xenografted with human MDA-MB-468 cells assessed as body weight at 80 to 100 mg/kg, ig measured every day for 21 day. The class given is organism-based. To be noted: in vivo, po, 504 h. Put shortly: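 Female BALB/c nude mice, 6–8 weeks, given 1.0×10^7 MDA-MB-468 cells s.c. in right posterior flank; at 100 mm3 tumours, randomized into groups of five. Daily gavage at 80 or 100 mg/kg in saline with 0.1% Tween 80, or vehicle alone; body weight recorded daily, tumour volume every 2 days; sacrificed day 21.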

Another series relates to MCF-10A. Put plainly: Cytotoxicity against human MCF10A cells assessed as cell viability incubated for 72 hrs measured by MTT assay. It is filed as cell-based. An outline of the steps: as §1
Series [11] in a line: Acute toxicity in Kunming mouse assessed as mortality at 4000 mg/kg, ig observed for 14 days relative to control. The class given is organism-based. As to conditions: in vivo, po, read-out: Activity. An outline of the steps:
as §3

The nature of series [12]: Acute toxicity in Kunming mouse assessed as lethality through intragastric administration observed for 14 days. To be noted: in vivo, po. Put shortly: as §3
Series [13] is described as follows: Acute toxicity in Kunming mouse assessed as mortality at 2667 mg/kg, ig observed for 14 days relative to control. As to conditions: in vivo, po, read-out: Activity. The class given is organism-based. An outline of the steps: as §3
In series [14] the test system is MDA-MB-468. Put plainly: Inhibition of hedgehog pathway in human MDA-MB-468 cells assessed as decrease in Smo protein levels in cilia at 28 uM incubated for 24 hrs by immunostaining based confocal microscopic analysis. The class given is cell-based. An outline of the steps:
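MDA-MB-468 cells were treated at 28 μM for 24 h with or without SAG. Cilia were immunostained for acetylated α-tubulin and Smo and imaged by confocal microscopy. Comparisons were made against DMSO and against SAG alone.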

The nature of series [15]: Acute toxicity in Kunming mouse assessed as mortality at 741 mg/kg, ig observed for 14 days relative to control. As to conditions: in vivo, po, read-out: Activity. It is filed as organism-based. Put shortly: as §3
Series [16] is described as follows: Acute toxicity in Kunming mouse assessed as mortality at 5000 mg/kg, ig observed for 14 days relative to control. The class given is organism-based. As to conditions: in vivo, po, read-out: Activity. Put shortly: as §3

Here are results for 4 compounds from ChEMBL document CHEMBL4622968, “Discovery of [1,2,4]triazolo[4,3-a]pyridines as potent Smoothened inhibitors targeting the Hedgehog pathway with improved antitumor activity in vivo” (Bioorg Med Chem, 2020).

Structures are written as SMILES. The source made the active and inactive calls. No cut-off for these calls is given here.

T1 sequence (Q99835 whole entry): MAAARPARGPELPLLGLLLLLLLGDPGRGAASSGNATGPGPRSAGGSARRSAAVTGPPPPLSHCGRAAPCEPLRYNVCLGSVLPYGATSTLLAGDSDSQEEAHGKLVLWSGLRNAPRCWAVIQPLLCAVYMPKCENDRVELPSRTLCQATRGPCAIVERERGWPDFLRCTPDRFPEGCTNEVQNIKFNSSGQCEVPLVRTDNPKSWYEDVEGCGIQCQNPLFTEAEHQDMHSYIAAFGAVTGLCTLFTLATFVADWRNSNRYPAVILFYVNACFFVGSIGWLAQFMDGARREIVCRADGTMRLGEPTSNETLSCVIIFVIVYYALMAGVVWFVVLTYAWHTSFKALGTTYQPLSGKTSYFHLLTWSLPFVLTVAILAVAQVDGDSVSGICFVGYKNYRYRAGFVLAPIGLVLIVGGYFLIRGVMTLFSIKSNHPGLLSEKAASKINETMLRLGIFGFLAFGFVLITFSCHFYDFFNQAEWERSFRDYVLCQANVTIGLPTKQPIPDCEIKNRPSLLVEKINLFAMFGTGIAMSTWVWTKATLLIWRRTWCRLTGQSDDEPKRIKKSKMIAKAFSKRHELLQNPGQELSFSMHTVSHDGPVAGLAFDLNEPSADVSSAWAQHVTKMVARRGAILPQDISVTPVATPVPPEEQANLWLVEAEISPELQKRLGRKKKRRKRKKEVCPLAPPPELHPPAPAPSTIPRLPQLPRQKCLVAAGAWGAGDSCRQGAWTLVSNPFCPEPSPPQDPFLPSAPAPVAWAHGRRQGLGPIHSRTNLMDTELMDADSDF

One may read the IC50 as the concentration needed to halve the response being measured. The Kd is the concentration at which binding is half-saturated. Turning to `O=C(Nc1ccc(Cl)c(-c2nnc3c(Cl)cccn23)c1)c1ccc(C(F)(F)F)cc1F`, the IC50 is 22.3 µM in the series on MDA-MB-468 [1]; 62.8 µM with MCF7; 70.8 µM with T47D; 61.9 µM in the series with HeLa; above 100 µM in the series on U-251; 0.096 µM in series [7]. Further, the IC50 is above 100 µM in the series with MDA-MB-231, 41.2 µM with AN3-CA and above 100 µM with A549. For the same compound, the KA on Protein smoothened [2] was 7.35 ×10⁴ /M. Moreover, the Kdiss on Protein smoothened [3] was found to be 1.51 ×10⁻³ /s. In addition, the Kd on Protein smoothened [4] was determined as 13.6 µM. Also, the Ka at Protein smoothened [5] was 111 M⁻¹ s⁻¹. The Rmax at Protein smoothened [6] stood at 49.2 RU.

For `O=C(Nc1ccc(Cl)c(-c2nnc3c(Cl)cccn23)c1)c1ccc(C(F)(F)F)nc1Cl`, the 50% inhibitory concentration (IC50) in the series on MDA-MB-468 [1] was 46 µM; in the series with MCF7, above 100 µM; in the series on T47D, 87.6 µM; with HeLa, 86.3 µM; in the series on U-251, above 100 µM; in [7], 0.093 µM. Also, the IC50 was above 100 µM with MDA-MB-231, 48.3 µM with AN3-CA and 46.8 µM with A549. The KA on Protein smoothened [2] stood at 9.43 ×10⁷ /M. On Protein smoothened [3], the Kdiss was determined as 0.00275 ×10⁻³ /s. Also, on Protein smoothened [4], the Kd was 0.0106 µM. In addition, the Ka at Protein smoothened [5] worked out at 260 M⁻¹ s⁻¹. Also, the Rmax on Protein smoothened [6] was determined as 8.44 RU.

The term LD50 denotes the dose at which mortality reaches 50%. `CS(=O)(=O)c1ccc(C(=O)Nc2ccc(Cl)c(-c3ccccn3)c2)c(Cl)c1` [VISMODEGIB]: the IC50 in the series with MDA-MB-468 [1] was 79 µM; in the series with MCF7 it was above 100 µM; with T47D, above 100 µM; in the series on MCF-10A it was 89.5 µM; in the series on HeLa, 61.7 µM; in the series on U-251 it was above 100 µM. The IC50 in [7] was 0.1 µM; in the series on MDA-MB-231, above 100 µM; with AN3-CA, 93 µM; in the series on A549, above 100 µM. Besides, the mortality at 336 h in series [8] worked out at 50%; in series [9] it was 30%; in [11], 80%; in [13] it was 60%; in [15], 10%. Besides, the Kdiss at Protein smoothened [3] turned out to be 0.0174 ×10⁻³ /s. Further, the Activity entry in series [10] was “Non-Toxic”. Also, at Protein smoothened [5], the Ka turned out to be 179 M⁻¹ s⁻¹. Moreover, the LD50 at 336 h in series [12] is 2010 mg/kg. Further, the Rmax on Protein smoothened [6] is 4.63 RU. For the same compound, the inhibition result with MDA-MB-468 [14] was “Active”.

For `O=C(Nc1ccc(Cl)c(-c2nnc3c(Cl)cccn23)c1)c1cccc(Cl)c1`, the IC50 with MDA-MB-468 [1] was 54.8 µM; in the series on MCF7, 71.9 µM; in the series on T47D it was 30.2 µM; with HeLa, above 100 µM; with U-251 it was 43.1 µM; in [7], 0.102 µM. The IC50 is 66.1 µM with MDA-MB-231, 68.4 µM with AN3-CA and 52.7 µM in the series on A549. For the same compound, the mortality at 336 h in series [16] stood at 0%. The KA at Protein smoothened [2] came to 8.21 ×10⁴ /M. Also, at Protein smoothened [3], the Kdiss came out at 1.23 ×10⁻³ /s. Besides, on Protein smoothened [4], the Kd worked out at 12.1 µM. Also, the Ka on Protein smoothened [5] turned out to be 101 M⁻¹ s⁻¹. Further, the LD50 at 336 h in series [12] was above 5000 mg/kg. Also, at Protein smoothened [6], the Rmax stood at 41.2 RU.
